Reference: ChEMBL document CHEMBL2417403, “N-terminal guanidinylation of TIPP (Tyr-Tic-Phe-Phe) peptides results in major changes of the opioid activity profile” (Bioorg Med Chem Lett, 2013)
Where a SMILES comes first, the peptide text is derived from it.

Columns and labels:
[1] = biological target: Delta-type opioid receptor (Mus musculus) (UniProt P32300); assay: Partial agonist activity at delta opioid receptor in mouse vas deferens assessed as inhibition of electrically-stimulated muscle contraction
Procedure, shortened: (§1)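 Mouse vas deferens bioassay, delta-representative tissue. Agonist potency was expressed as IC₅₀ and antagonist activity as a Ke value.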

[2] = biological target: mu/kappa opioid receptor (Cavia porcellus) (UniProt P41144+P97266); assay: Partial agonist activity at mu/kappa opioid receptor in guinea pig ileum assessed as inhibition of electrically-stimulated muscle contraction; type: tissue-based
[3] = biological target: Delta-type opioid receptor (Mus musculus) (UniProt P32300); assay: Antagonist activity at delta opioid receptor in mouse vas deferens assessed as inhibition of electrically-stimulated muscle contraction; procedure, shortened: as §1
Mu-type opioid receptor [4] = biological target: Mu-type opioid receptor (Cavia porcellus, UniProt P97266); assay: Agonist activity at mu opioid receptor in guinea pig ileum assessed as […] of electrically-stimulated muscle contraction; type: tissue-based
[5] = Selectivity ratio of Ki for kappa opioid receptor in guinea pig brain membranes to Ki for delta opioid receptor in rat brain membranes; type: cell membranes
Rattus norvegicus = species on record: Rattus norvegicus; assay: Selectivity ratio of Ki for mu opioid receptor in rat brain membranes to Ki for delta opioid receptor in rat brain membranes; type: cell membranes
[6] = biological target: Kappa-type opioid receptor (Cavia porcellus, UniProt P41144); assay: Displacement of [3H]U69,593 from kappa opioid receptor in guinea pig brain membranes; type: cell membranes, Membrane
Procedure, shortened: (§2)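 Competitive displacement of tritiated radioligands, with affinities reported as Ki. Mu sites were labelled with [³H]DAMGO and delta sites with [³H]DSLET, both on rat brain membranes. Kappa sites were labelled with [³H]U69,593 on guinea pig brain membranes.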

[7] = biological target: Delta-type opioid receptor (Rattus norvegicus, UniProt P33533); assay: Displacement of [3H]DSLET from delta opioid receptor in rat brain membranes; type: cell membranes; procedure, shortened: as §2
Mu-type opioid receptor [8] = biological target: Mu-type opioid receptor (Rattus norvegicus, UniProt P33535); assay: Displacement of [3H]DAMGO from mu opioid receptor in rat brain membranes; type: cell membranes; procedure, shortened: as §2
Sequence of Mu-type opioid receptor (Rattus norvegicus, UniProt P33535) (P33535 whole entry): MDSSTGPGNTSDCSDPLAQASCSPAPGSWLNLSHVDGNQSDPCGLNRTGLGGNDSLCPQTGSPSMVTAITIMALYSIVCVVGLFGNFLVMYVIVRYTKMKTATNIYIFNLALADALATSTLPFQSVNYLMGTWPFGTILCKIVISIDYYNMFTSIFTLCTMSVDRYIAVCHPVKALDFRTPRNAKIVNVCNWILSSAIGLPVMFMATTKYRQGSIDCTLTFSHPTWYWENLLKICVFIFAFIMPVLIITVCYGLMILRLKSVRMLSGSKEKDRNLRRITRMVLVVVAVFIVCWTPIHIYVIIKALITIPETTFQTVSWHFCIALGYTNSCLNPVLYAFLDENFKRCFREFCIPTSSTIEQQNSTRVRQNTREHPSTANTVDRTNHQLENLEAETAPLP

Sequence of Delta-type opioid receptor (Mus musculus) (P32300 whole entry): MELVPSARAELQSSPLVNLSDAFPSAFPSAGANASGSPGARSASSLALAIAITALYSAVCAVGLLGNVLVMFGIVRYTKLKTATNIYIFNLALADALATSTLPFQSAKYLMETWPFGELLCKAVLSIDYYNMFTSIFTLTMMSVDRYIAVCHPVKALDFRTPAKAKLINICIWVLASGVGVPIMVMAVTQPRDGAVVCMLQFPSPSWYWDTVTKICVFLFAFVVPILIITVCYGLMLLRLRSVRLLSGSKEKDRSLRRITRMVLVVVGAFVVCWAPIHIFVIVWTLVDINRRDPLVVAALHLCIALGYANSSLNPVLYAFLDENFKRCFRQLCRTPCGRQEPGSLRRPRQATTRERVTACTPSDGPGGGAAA
Sequence of Mu-type opioid receptor (Cavia porcellus, UniProt P97266) (P97266 whole entry): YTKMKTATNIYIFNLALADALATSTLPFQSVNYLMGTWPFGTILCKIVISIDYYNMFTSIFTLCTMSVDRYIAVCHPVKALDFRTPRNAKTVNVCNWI
Sequence of Delta-type opioid receptor (P33533 whole entry): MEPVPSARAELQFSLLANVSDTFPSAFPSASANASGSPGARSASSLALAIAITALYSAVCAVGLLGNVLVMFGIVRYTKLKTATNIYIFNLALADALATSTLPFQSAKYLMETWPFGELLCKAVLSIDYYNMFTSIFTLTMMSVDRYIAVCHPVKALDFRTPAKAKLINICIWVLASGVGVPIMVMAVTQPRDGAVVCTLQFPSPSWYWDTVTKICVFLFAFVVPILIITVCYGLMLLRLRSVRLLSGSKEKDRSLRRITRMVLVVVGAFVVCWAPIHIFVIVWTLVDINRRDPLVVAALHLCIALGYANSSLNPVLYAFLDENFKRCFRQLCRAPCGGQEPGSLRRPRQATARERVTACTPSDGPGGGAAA
Sequence of mu/kappa opioid receptor (Cavia porcellus) (P41144 whole entry, looked up): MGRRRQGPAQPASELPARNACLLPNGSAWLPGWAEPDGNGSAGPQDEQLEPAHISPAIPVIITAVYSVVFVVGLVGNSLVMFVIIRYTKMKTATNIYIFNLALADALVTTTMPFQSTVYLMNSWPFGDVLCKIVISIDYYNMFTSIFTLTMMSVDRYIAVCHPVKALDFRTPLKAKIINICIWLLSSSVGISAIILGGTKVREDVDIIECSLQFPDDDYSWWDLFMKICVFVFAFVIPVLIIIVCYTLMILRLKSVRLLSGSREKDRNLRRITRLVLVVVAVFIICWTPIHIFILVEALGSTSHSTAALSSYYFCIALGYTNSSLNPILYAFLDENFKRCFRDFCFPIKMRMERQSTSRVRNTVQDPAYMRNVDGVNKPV
Sequence of mu/kappa opioid receptor (Cavia porcellus) (P97266 whole entry, looked up): as the sequence (P97266 whole entry) above
Sequence of Kappa-type opioid receptor (P41144 whole entry): as the sequence (P41144 whole entry, looked up) above

| Structure (SMILES) | Imax [1] [%] | IC35 [1] [nM] | Ke [3] [nM] | further results |
| --- | --- | --- | --- | --- |
| N=C(N)N[C@@H](Cc1ccc(O)cc1)C(=O)N1Cc2ccccc2C[C@H]1C(=O)N[C@@H](Cc1ccccc1)C(=O)N[C@@H](Cc1ccccc1)C(=O)O | 33 |  |  |  |
| Cc1cc(O)cc(C)c1C[C@H](NC(=N)N)C(=O)N1Cc2ccccc2C[C@H]1C(=O)N[C@@H](Cc1ccccc1)C(=O)N[C@@H](Cc1ccccc1)C(=O)O |  | 1.57 |  |  |
| Cc1cc(O)cc(C)c1C[C@H](N)C(=O)N1Cc2ccccc2C[C@H]1CN[C@@H](CCCCN)C(=O)N[C@@H](Cc1ccccc1)C(N)=O |  | 23.2 |  |  |
| Cc1cc(O)cc(C)c1C[C@H](NC(=N)N)C(=O)N1Cc2ccccc2C[C@H]1C(=O)O | 50 |  |  | Imax [2]: 50% |
| Cc1cc(O)cc(C)c1C[C@H](NC(=N)N)C(=O)N1Cc2ccccc2C[C@H]1CN[C@@H](CCCCN)C(=O)N[C@@H](Cc1ccccc1)C(N)=O |  | 7.35 |  |  |
| Cc1cc(O)cc(C)c1C[C@H](N)C(=O)N1Cc2ccccc2CC1CN[C@@H](Cc1ccccc1)C(=O)N[C@@H](Cc1ccccc1)C(N)=O (some centres not stated) |  |  | 0.537 | IC50 (Mu-type opioid receptor [4]): 7.71 nM |
| N[C@@H](Cc1ccc(O)cc1)C(=O)N1Cc2ccccc2C[C@H]1C(=O)N[C@@H](Cc1ccccc1)C(=O)N[C@@H](Cc1ccccc1)C(=O)O (HELM PEPTIDE1{Y.[Tic].F.F}$$$$V2.0) |  |  | 480 |  |
| N=C(N)N[C@@H](Cc1ccc(O)cc1)C(=O)N1Cc2ccccc2C[C@H]1CN[C@@H](Cc1ccccc1)C(=O)N[C@@H](Cc1ccccc1)C(=O)O | 50 |  |  |  |
| Cc1cc(O)cc(C)c1C[C@H](N)C(=O)N1Cc2ccccc2C[C@H]1C(=O)N[C@@H](CCCCN)C(=O)N[C@@H](Cc1ccccc1)C(N)=O (HELM PEPTIDE1{[Cc1cc(O)cc(C)c1C[C@H](N)C(=O)[*:2]].[Tic].K.F.[am]}$$$$V2.0) |  |  | 2.18 | Ratio Ki [5]: 7; Ratio Ki (Rattus norvegicus): 63; Ki [6]: 2.23 nM; Ki [7]: 0.306 nM; Ki (Mu-type opioid receptor [8]): 19.4 nM; IC50 (Mu-type opioid receptor [4]): 16.5 nM |
